# High-throughput results deposited in PubChem by Johns Hopkins Ion Channel Center.
# Rows were chosen to be rich in hits. Some 3.7% of all compounds tested hit in one or more screens of this group.
# hERG rescue = hERG (human) protection from proarrhythmic block; Q12809; CHO-hERG, FluxOR thallium flux, dofetilide IC70 present; activation (rescue from dofetilide block), less the hit threshold, % at 10 µM; 0.51% of 310,000 active; AID 1511;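 active means activation above the mean of controls blocked by dofetilide plus 5 SD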;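 further: thallium influx through hERG after potassium depolarization seen as dye fluorescence rise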
# KCNQ1 pot = potentiators or activators of human KCNQ1 potassium channel. P51787. 0.35% of 310,000 active. B-score at 10 µM. CHO-K1 KCNQ1, thallium flux FluxOR fluorescence; active compounds read high;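 active means fluorescence ratio B-score, a plate-corrected score, at least three library SD, with initial intensity B-score within 5 SD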
#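 Assay system: stable KCNQ1 CHO-K1 line; medium: assay buffer, equal DMSO in all wells; timing: 90 min dye loading and 20 min compound exposure, both at room temperature; technique: kinetic FluxOR thallium fluorescence, 10-s 1-Hz baseline, 110-s post-stimulus read; read-out basis: B score of baseline-normalized fluorescence ratio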
# KCNQ1 inh = human KCNQ1 channel inhibition | P51787 | 1.3% of 310,000 active | CHO-K1 KCNQ1, FluxOR thallium flux fluorescence; active compounds read high | B-score at 10 µM;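 active means compounds whose thallium flux B-score, printed positive for inhibition, exceeds three library SD while starting fluorescence stays within three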;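 further: channel opened by potassium depolarization with thallium stimulus after 20 min compound exposure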
# Kir21 block = blocks the mouse Kir2.1 inward-rectifier potassium channel; P35561; HEK293-Kir2.1, FluxOR thallium flux fluorescence; active compounds read low; B-score at 10 µM; 0.85% of 310,000 active; AID 1672;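 active means fluorescence ratio B-score at or below minus 3 SD of library scores, with starting-brightness B-score within 2 SD, cut at about -4.2 in these data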;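 further: channel flux triggered by added potassium and thallium sulfate stimulus; B-score of peak minus minimum fluorescence over baseline after thallium stimulus; more negative B-score means stronger Kir2.1 block with less thallium influx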
# KCNK9 inh = blocks the human KCNK9 two-pore domain potassium channel | Q9NPC2 | HEK293 KCNK9, FluxOR thallium flux fluorescence; active compounds read low | 1.2% of 310,000 active | B-score at 10 µM;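 active means ratio B-score over 3 SD below the library mean, with starting fluorescence within 5 SD of its mean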;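 further: negative B-score means less thallium flux so channel inhibition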
# KCNK3 block = human KCNK3 channel inhibition, primary screen. CHO-KCNK3 thallium flux, FluxOR fluorescence; active compounds read low. 0.84% of 340,000 active. AID 602410. B-score at 10 µM;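 active means B-score under library mean minus 4 SD, starting fluorescence ratio at most library mean plus 5 SD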;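 further: more negative B-score means stronger inhibition of thallium flux through KCNK3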
# KCNK9 inh conf = human KCNK9 inhibitor confirmation; shares compounds with KCNK9 inh; HEK293 KCNK9 cells, FluxOR thallium flux fluorescence; inhibition, % at 10 µM; 43% of 4,900 active; AID 492992;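 active means thallium signal inhibited by more than 5 SD of the compound-free buffer control wells, on both duplicate plates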;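 further: 0% = assay buffer control wells without compound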
# Kir21 sel = selectivity of KCNK9 modulators against mouse Kir2.1 | inhibition, % at 10 µM | 4% of 4,900 active | shares compounds with KCNK9 inh | Kir2.1 cells, FluxOR thallium flux fluorescence;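 active means thallium signal drop more than 5 SD beyond the mean of the no-compound control wells, seen in both duplicate plates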;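 further: signal is fluorescence rise after thallium addition divided by baseline fluorescence; plate controls were assay buffer only for no effect and full block by chlorpromazine control for full effect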
# KCNK9 uninduced = second counter-screen for KCNK9 modulators: effect in non-induced cells. shares compounds with KCNK9 inh. non-induced KCNK9-HEK293, FluxOR thallium flux. inhibition, % at 10 µM. 40% of 4,900 active. AID 492997;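 active means thallium signal drop beyond 5 SD of the untreated control mean, on both duplicate plates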;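 further: plate controls were buffer only IC0 wells for no effect and SID17386958 at its maximal inhibitory level for full effect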
# * marks the source's active call; other numbers are inactive results; i = inactive; . = no result given.
SMILES,hERG rescue,KCNQ1 pot,KCNQ1 inh,Kir21 block,KCNK9 inh,KCNK3 block,KCNK9 inh conf,Kir21 sel,KCNK9 uninduced
CC1=Nc2cc(C(=O)N3CCCCC3)ccc2Sc2ccc(C)cc21,-11,i,i,-1.1,i,i,i,i,i
CCc1ccc(/C=C2\SC(=S)N(CCCC(=O)Nc3ccccc3C(=O)O)C2=O)cc1,-9,i,i,1.1,i,i,i,i,i
Cc1nnc(SCc2ccccc2)nc1-c1ccccc1,-11,i,i,-0.92,i,i,i,i,i
O=C(CNC(=O)c1cccs1)c1ccc(Br)cc1,-2,i,i,1.1,i,i,.,.,.
NC(=O)CC(NC(=O)c1ccc(Br)cc1)c1ccc(NC2CCCCCCC2)c([N+](=O)[O-])c1 (stereo not drawn),-1,i,i,0.29,-11*,i,i,i,33%*
CCn1c(SCC#N)nc2c(c1=O)C1(CCCC1)Cc1ccccc1-2,-7,i,i,-3,-12*,i,47%*,i,i
CCN(CC1CCCN(CCc2cccc(F)c2)C1)C(=O)c1ccc(CSC)o1 (stereo not drawn),-13,i,i,-2.4,i,i,.,.,.
N#CC1(Cc2ccc([N+](=O)[O-])cc2)c2ccccc2C=CN1C(=O)c1ccccc1 (stereo not drawn),-4,i,i,0.42,-12*,i,32%*,i,34%*
CCOC(=O)C1CCCN(C2=NC(=O)/C(=C/c3ccc(N(C)C)cc3)S2)C1 (stereo not drawn),-29,i,8*,-5.8,-8.4*,i,56%*,i,86%*
CSc1ccccc1NC(=S)Nc1cccc(C(F)(F)F)c1,-12,i,i,-0.51,i,i,.,.,.
CCOC(=O)Cc1c(C)nc2c(-c3ccccc3)c(C)nn2c1C,-6,i,i,-0.45,i,i,i,i,i
O=C(NC(=S)NCCO)c1sc2ccccc2c1Cl,-7,i,i,0,i,i,.,.,.
CCOc1ccc2c(C)cc(=O)oc2c1OCC,-4,i,i,1.1,i,i,.,.,.
CCN(CC)c1ccc(/C=c2\sc3nnc(-c4ccccc4Cl)n3c2=O)cc1,9.3*,i,7*,0.17,-11*,i,44%*,i,i
Cc1c(C(=O)Nc2c3c(nn2C(C)(C)C)CS(=O)(=O)C3)cccc1[N+](=O)[O-],-5,i,i,0.04,i,i,.,.,.
CC1CCN(C(=S)c2ccc(N(C)C)cc2)CC1,-11,i,i,-1,i,i,.,.,.
CC1=C(C(=O)N2CCCC(N3CCN(c4cccc(C(F)(F)F)c4)CC3)C2)OCCO1 (stereo not drawn),-10,i,i,0.41,i,i,i,i,i
C/C(=C\c1ccccc1)C(=O)NCCc1ccccc1,-7,i,i,0.09,i,i,.,.,.
CCN(CC)c1ccc(C(=O)NNC(=O)CN2C(=O)NC3(CCCCC3)C2=O)cc1,-6,i,i,1.5,i,i,.,.,.
OCCN(Cc1cccnc1)Cc1ccccn1,.,.,.,.,.,i,.,.,.
O=c1/c(=C\c2cccc(O)c2)sc2nc(-c3ccccc3)c(-c3ccccc3)n12,-6,i,i,-0.97,-10*,i,43%*,i,28%*
Cc1cc2nnc(SC3CCCCN(C(=O)c4ccc(F)cc4)C3=O)n2c2ccccc12 (stereo not drawn),-5,i,i,0.02,i,i,i,i,i
COc1cccc(-n2cc(CN(C)Cc3nc(Cc4ccccc4)no3)cn2)c1,-9,i,i,0.66,i,i,i,i,i
Cc1cc(C)c2c(c1)-c1c(ssc1=S)C(C)(C)N2C(=O)CSc1nncn1C,-6,i,i,-3.8,i,i,.,.,.
CCN(CC)S(=O)(=O)c1ccc(NC=C(C#N)C#N)cc1,-13,i,i,-0.76,i,i,.,.,.
SMILES,hERG rescue,KCNQ1 pot,KCNQ1 inh,Kir21 block,KCNK9 inh,KCNK3 block,KCNK9 inh conf,Kir21 sel,KCNK9 uninduced
O=S(=O)(c1ccc(Cl)s1)N1CCN(CCc2ccccc2)CC1,-7,i,i,0.66,i,i,i,i,i
C=C(C(=O)c1ccccc1)C(CC(=O)c1ccccc1)c1ccccc1 (stereo not drawn),-3,i,i,-1.3,-13*,i,45%*,i,44%*
CCC(C)[C@H](NC(=O)c1cc2cc(Cl)ccc2n1C)C(=O)N1CCC[C@H]1C(=O)O (stereo partly drawn),-6,i,i,-0.36,i,i,.,.,.
CN(C)Cc1c(C(=O)N/N=C/c2cccs2)nnn1-c1nonc1N,-11,i,i,0.21,i,i,.,.,.
O=C(NCc1ccccc1)NC1CCS(=O)(=O)C1 (stereo not drawn),1,i,i,-0.29,i,i,.,.,.
CCn1cc(CNC(=O)c2cc(COc3ccc(F)cc3Cl)on2)cn1,-4,i,i,0.26,i,i,.,.,.
Cc1ccc(S(=O)(=O)N(Cc2ccccc2)c2ccccc2C(=O)Nc2ccccc2C(=O)NCc2ccco2)cc1,-8,i,8*,0.01,-9.6*,i,i,i,34%*
O=C(/C=C/c1ccccc1O)c1ccco1,-1,i,i,-3.5,i,i,.,.,.
O=S(=O)(NC1CCCCC1Oc1ccccc1)c1ccc(Cl)cc1 (stereo not drawn),-9,i,i,-3.7,i,i,.,.,.
N#Cc1ccc(-c2cccnc2)nc1SCc1ccc(Cl)cc1Cl,-4,i,i,0.54,-13*,i,46%*,i,38%*
COc1ccc(CSC(=N)N)cc1[N+](=O)[O-],-3,i,i,0.42,i,i,.,.,.
c1ccc2c(NCC3CCCO3)nc(N3CCOCC3)nc2c1 (stereo not drawn),-5,i,i,-0.7,i,i,.,.,.
O=C(NCCc1ccccc1)c1oc2ccccc2c1COc1ccccc1,-14,i,6*,-0.03,i,i,i,i,i
CC(C)C(Sc1nc(-c2ccccc2)cc(-c2ccccc2)c1C#N)C(=O)O (stereo not drawn),-11,i,i,0.1,i,i,i,i,i
O=C(CSc1nccn1-c1ccccc1)NO,-13,i,i,0.02,i,i,.,.,.
O=C1c2ccccc2C(=O)N1CCCCSc1nc2ccccc2o1,-6,i,i,1.1,i,i,i,i,i
